# Unmarked numbers belong to inactive results. Records with an inconclusive call do not appear. The source made the active and inactive calls.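 How the source made its calls, unless noted: active means RAM network inhibition above 8.4% in each of two replicates, 3 SD over the compound average; inconclusive means above 8.4% inhibition in only one replicate; inactive means 8.4% inhibition or less in each replicate.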
# Tests used:
# [1] = OD615 S. cerevisiae growth inhibition, permissive medium, pilot counter-assay, permissive growth control for S. cerevisiae lifespan shortening project (AID 705;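 active means growth inhibition above 25% in both replicates, a cutoff set 3 SD above the mean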); conditions: OD615, 24 h, at 10 µM, active compounds read high
# How it was run: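 System: S. cerevisiae with engineered DeaD lifespan system / Measured by: absorbance (optical density) at 615 nm / Read-out: reduction in yeast growth (OD615) / Times: 4 h cell pre-growth, 24 h exposure at 30 °C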
# [2] = Restrictive medium S. cerevisiae growth inhibition, OD615, pilot screen of yeast lifespan reduction project, restrictive growth control (AID 706;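 active means growth inhibition above a set limit, 3 SD over mean compound inhibition, in both replicates, cut at about 43% in these data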;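 further: modified DeaD lifespan yeast strain shifted to restrictive glucose medium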); conditions: OD615, 48 h, at 10 µM, active compounds read high
# How it was run: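 System: Engineered S. cerevisiae DeaD strain | Buffer or medium: Glucose-based CSMM-D restrictive medium | Schedule: 4 h pre-incubation, 48 h exposure at 30 °C | Technique: Optical density at 615 nm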
# [3] = viability gain of MRP-1-high H69AR cells under doxorubicin, pilot screen, MRP-1 activator project, CellTiter-Glo, duplicate (AID 807;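 active means viability increase at or above a cutoff of the median across tested compounds plus 3 SD, cut at about 8.5% in these data, passing the limit was not always enough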;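 further: compound pretreatment 18-22 h then 72 h combined with doxorubicin; 0% = doxorubicin alone and 100% = vehicle without doxorubicin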); conditions: H69AR viability with doxorubicin, CellTiter-Glo luminescence; at 10 µM; active compounds read high
# [4] = growth suppression of beta-catenin knockout HCT116, pilot screen, human colon tumor cells (AID 823;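 active means cell viability at or below a set limit in both duplicate runs, the limit being the all-compound median minus 4 SD, cut at about 23% in these data, passing the limit was not always enough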;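 further: 0% = wells killed by 20 µM Hyamine and 100% = untreated DMSO cell wells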); conditions: CellTiter-Glo, 60 h, at 10 µM, active compounds read low
# [5] = growth suppression of PTEN-deleted HCT116, pilot screen, cell-based, HCT116 clonal line, CellTiter-Glo (AID 824;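 active means viability at or below 27.92% in each of two runs, the all-compound median minus 4 SD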;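 further: 0% = 20 µM Hyamine control and 100% = vehicle cell control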); conditions: 60 h, at 10 µM, active compounds read low
# [6] = inhibitors of the yeast RAM network, pilot screen, dse1pr::URA3 reporter, 5-FOA selection (AID 869;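 active means inhibition over a set limit, the all-compound mean plus 3 SD, in both replicate runs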;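 further: 0% = DMSO wells with no growth and 100% = 10 µM 1-NA-PP1 with full growth; RAM network block rescues cells from 5-FOA so hits raise OD615 growth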); conditions: S. cerevisiae dse1pr::URA3 5-FOA growth, OD615, 2 d; at 10 µM; active compounds read high; strain carries analog-sensitive mutant Cbk1 kinase
# [7] = RAM signaling pathway blockade in yeast – S. cerevisiae, Pdr1DBD-CYC8 efflux-inhibited sensitized strain, primary screen (AID 1298);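 further: 0% = DMSO untreated cells without growth and 100% = 10 µM 1-NA-PP1 full growth; higher means more yeast growth rescued from 5-FOA killing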; conditions: S. cerevisiae cbk1-as DSE1-URA3 strain, 5-FOA growth OD615, 2 d; at 50 µM; active compounds read high
Structure (SMILES),growth inhibition [1],growth inhibition [2],viability increase [3],viability [4],viability [5],inhibition [6],RAM network inhibition [7]
CN(C)c1cccc(NC(=O)Cc2ccc(F)cc2)c1,-11.6%,-21.4%,-4.02%,85.4%,84.2%,1.14%,5.85%
NS(=O)(=O)c1ccc(S(=O)(=O)NCCc2ccccc2)cc1,-4.76%,8.78%,0.73%,93.3%,94.9%,1%,3.88%
Cc1nnc(NC(=O)CSc2nnc(CNC(=O)c3ccccc3)n2-c2ccccc2)s1,-5%,-0.57%,0%,96.1%,96.5%,3%,3.59%
O=C1NC(c2cccs2)C(C(=O)c2ccccc2)C(O)(C(F)(F)F)N1 (stereo not drawn),-0.14%,-7.88%,-0.03%,94.8%,90.4%,0.61%,0.87%
O=S(=O)(c1cccs1)N1CCCc2ccccc21,-13.1%,-18.4%,-2.75%,83.5%,83.8%,1.71%,3.38%
COc1ccc2[nH]cc(CCNC(=O)C3CCCNC3=O)c2c1 (stereo not drawn),-14.6%,-16.5%,-1.57%,104%,102%,0.15%,2.98%
COC(=O)c1nc2n(n1)C(c1cccc(Cl)c1)C1=C(CC(C)(C)CC1=O)N2 (stereo not drawn),2.12%,-2.75%,-2.72%,98.7%,99.8%,0.75%,-0.77%
CC1Cc2ccccc2N1C1=NS(=O)(=O)c2ccccc21 (stereo not drawn),-3.44%,-25.5%,-1.97%,91.7%,96.5%,2.68%,7%
Cc1ccc(-n2ncc3c(NCc4ccco4)ncnc32)c(C)c1,-3.74%,-9.7%,-4.75%,97.3%,90.4%,-0.12%,-0.57%
OC(C#CCN1CCCC1)c1ccccc1 (stereo not drawn),-1.08%,-5.8%,-0.22%,91.6%,98.8%,0.7%,-0.43%
COc1ccc(CCNS(=O)(=O)c2ccc3c(c2)oc(=O)n3C)cc1OC,-5.33%,-1.19%,-0.83%,105%,94.2%,2.37%,0.8%
O=C(CSc1ccc2nnc(-c3ccc(Cl)cc3)n2n1)N1CCN(c2ccccc2)CC1,20.5%,63.7% (active),-3.11%,96.6%,85.5%,-0.195%,3.08%
CCCSCCCNC(=O)Cn1cc2c(n1)CCCCC2,-3.9%,5.24%,-2.42%,94%,93.2%,-0.37%,3.05%
O=C(CCn1c(=O)oc2ccccc21)N1CCN(c2ccc(F)cc2)CC1,2.05%,-4.67%,-0.8%,107%,102%,1.09%,3.71%
COCCNC(=O)c1cc(-c2ccc(Cl)c(Cl)c2)on1,-2.25%,-1.81%,-0.93%,82.5%,87.8%,0.18%,5.68%
CCOC(=O)c1cc(-c2ccc(C)cc2)n(CC(=O)NCc2ccco2)c1C,12.1%,-7.09%,-5.81%,74.6%,77.5%,3.1%,5.82%
CC(C)C(NS(=O)(=O)c1ccc2c(c1)oc(=O)n2C)C(=O)N1CCN(c2ccccc2F)CC1 (stereo not drawn),-11%,-9.9%,-4.04%,86.9%,83.1%,1.75%,4.04%
Brc1ccc(-c2nnc3sc(CNC4CCCC4)cn23)cc1,0.69%,24.3%,0.19%,106%,107%,1.58%,2.6%
O=C(NCc1ccco1)C1CCN(c2nc3ccccc3n2Cc2ccc(F)cc2)CC1,-6.36%,-0.175%,-5.61%,78.1%,73.9%,0.41%,7.12%
COC(=O)c1c(NC(=O)CCCC(=O)O)sc(C)c1C,-6.98%,3.54%,-3.07%,91.8%,87.9%,0.305%,3.63%
Cn1ccnc1SCc1cn2cc(Br)ccc2n1,2.79%,22.2%,-3.12%,91.8%,84.7%,1.51%,4.08%
COC(=O)C1CCN(C(c2cc(OC)c(OC)c(OC)c2)c2sc3nc(C)nn3c2O)CC1 (stereo not drawn),-10.8%,-17.2%,-1.81%,102%,93%,2.08%,3.91%
O=C(CSc1nc2ccccc2c(=O)[nH]1)N1CCCCC1,-16.2%,-5.08%,-2.69%,98.7%,84.7%,0.395%,-0.51%
CC(=O)NC(O)C(=O)c1ccccc1 (stereo not drawn),5.71%,3.38%,-2.24%,97%,89.6%,-0.095%,3.35%
CC(=O)N1CCC(N(CCN2CCOCC2)C(=O)Nc2ccc(Cl)c(Cl)c2)CC1,-8.97%,-0.8%,-1.49%,97%,95.6%,2.5%,1.45%

Structure (SMILES),growth inhibition [1],growth inhibition [2],viability increase [3],viability [4],viability [5],inhibition [6],RAM network inhibition [7]
COc1ccc(OCC(=O)N(C)Cc2ccccc2)cc1,-3.42%,1.48%,-2.43%,96%,91.7%,0.72%,0.61%
CCc1cc(=O)oc2cc(OCC(=O)N(CC)CC)c(Cl)cc12,6.47%,-5.33%,1.34%,109%,104%,-0.545%,3.66%
Cc1cccc(Cn2c(CN3CCN(Cc4ccccc4)CC3)nc3c2c(=O)[nH]c(=O)n3C)c1,-14.3%,-14.1%,-3.25%,50.4%,48.6%,2.25%,1.88%
CCN1c2ccccc2NC2C1C(C(C)=O)C(=O)N2c1ccc(Cl)cc1 (stereo not drawn),-2.96%,-9.21%,-5.03%,84.3%,72.2%,1.32%,5.6%
O=C(OCC(F)(F)C(F)F)c1ccccc1C(=O)Oc1ccc(F)cc1F,-2.13%,-13.3%,-3.1%,99.1%,96.1%,1.86%,3.89%
COc1ccc(OC)c(NC(=O)CNC(=O)Cn2ccc3ccccc3c2=O)c1,-9.38%,10.5%,-1.6%,104%,90.5%,3.29%,-0.05%
C=CCOC(=O)CCP(=O)(CCC(=O)OCC=C)c1ccccc1,5.05%,1.05%,-1.13%,96.5%,98.8%,-0.22%,-1.29%
COc1ccccc1Nc1nc(N)nc(CN2CCOCC2)n1,-12.9%,-6.13%,-0.98%,108%,101%,0.845%,3.74%
CC1(C)CC2CC(C)(CN2C(=O)C23CCC(C)(C(=O)O2)C3(C)C)C1 (stereo not drawn),-6.75%,-1.53%,-1.13%,92.5%,91.1%,2.16%,4%
CCCn1c(CNc2ccc(Br)cc2)nc2ccccc21,-11.7%,-9.32%,-3.5%,88.2%,82.7%,1.47%,1.62%
CC(=O)Nc1ccc(C2Nc3ccccc3C(=O)N2C2CCCCC2)cc1 (stereo not drawn),-5.95%,-9.11%,-1.42%,94.9%,93.6%,2.73%,-0.56%
COc1ccc(S(=O)(=O)N2CCC(C(=O)N3CCc4ccccc4C3)CC2)cc1,11.1%,-10.1%,-5.43%,93.5%,85%,0.13%,2.53%
CCSc1nnc(NC(=O)c2ccccc2)s1,-19.1%,0.02%,1.94%,95.2%,98.7%,1.25%,4.7%
CC(=O)C1C(c2ccc(OC(F)F)cc2)NC(=O)NC1(O)C(F)(F)F (stereo not drawn),3.71%,-6.05%,0.74%,107%,97.4%,0.31%,5.93%
CCCS(=O)(=O)c1nc(S(=O)(=O)c2ccc(C)cc2)c(NCCCN2CCOCC2)s1,0.84%,-0.48%,-1.8%,91.8%,99.9%,0.475%,5.15%
CC(=O)c1sc(NC(=O)c2ccco2)nc1-c1ccccc1,-6.58%,6.05%,-1.39%,103%,87.7%,1.87%,1.69%
COc1ccc(NC(=O)Nc2cccc3cccnc23)cc1,-3.3%,-0.385%,-4.59%,88.5%,78%,-0.39%,0.21%
CC1=CS/C(=C(/C#N)C(=O)NCc2ccco2)N1c1ccccc1,-0.435%,-4.64%,-2.99%,117%,97.6%,2.08%,1.49%
Cn1c(/N=C/c2cccs2)nc2ccccc21,-8.72%,-5.94%,-2.39%,93.9%,94.8%,2.46%,1.77%
Cc1noc(C(=O)Nc2c(C)nn(Cc3ccccc3)c2C)c1Cl,-7.73%,7.98%,0.04%,93.1%,88.7%,2.25%,3.63%
CC(Oc1ccc(Cl)cc1Cl)C(=O)NCCCN1CCOCC1 (stereo not drawn),-8.88%,-10.2%,0.14%,96%,95%,-0.36%,0.47%
COc1cc2c(cc1OC)C(C(=O)Nc1ccc3c(c1)OCCO3)C(c1cccnc1)N(C)C2=O (stereo not drawn),-4.64%,-22.9%,-6.9%,85.6%,87.9%,1.38%,-0.57%
Cn1c(=O)[nH]c(=O)c2c1nc(N1CCN(c3ccccc3)CC1)n2CCSc1ncccn1,-4.54%,7.86%,-2.82%,93%,82.6%,0.42%,4.89%
Cc1cccc(C2Nc3ccccc3C(=O)N2CCc2ccccc2)n1 (stereo not drawn),-10.1%,-2.82%,-2.91%,78.3%,73.5%,2.09%,7.42%

# From PubChem BioAssay
